From publication PMC10938640 (Chemistry & biodiversity, 2023) come the findings set out here.

“Also recorded” adds a separate entry of the source. Some results are limits rather than exact numbers.

Data set [1] relates to Jurkat acute T cell leukemia cell line. Put plainly: Differential Nuclear Staining. In kind it is cell-based, human. The following applies: 48 h exposure, DNS assay. Put shortly: (§1)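 Cells grown in RPMI-1640 with 10% heat-inactivated FBS and penicillin/streptomycin at 37 °C, 5% CO2, then seeded at 10,000/well and left overnight. Test compound given at […] for 48 h, with untreated, 1% v/v DMSO and 1 mM H2O2 controls, at least three technical replicates. Hoechst plus PI (1 μg/mL final) added for the last 2 h. Wells imaged at 4X, live/dead percentages scored, and CC50 derived by linear interpolation.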

For data set [2], the system named is CEM acute lymphoblastic leukemia cell line. Put plainly: Differential Nuclear Staining. The format is cell-based, human. An outline of the steps: as §1
Data set [3] has as its system MCF-10A mammary epithelial cell line. The data set can be described thus: Differential Nuclear Staining. As to conditions: MCF-10A, 72 h exposure, DNS assay. The format is cell-based, human.
Data set [4] has as its system MDA-MB-231 triple-negative breast cancer cell line. The data set can be described thus: Differential Nuclear Staining. In kind it is cell-based, human.
Data set [5] can be described thus: Solubility in the cytotoxicity experiment. The following applies: could not be examined at concentrations higher than 1 μM; crystals formed. In kind it is physicochemical.
The nature of data set [6]: Differential Nuclear Staining. The format is cell-based, human. The following applies: human, MCF-10A mammary epithelial cells.
Data set [7] has as its system Jurkat cells. The data set can be described thus: Mitochondrial depolarization assay, MitoProbe JC-1. The format is cell-based, human. As to conditions: 5 h; for Cells with depolarized mitochondria: solvent 20.9%.
The test system of data set [8] is Jurkat cells. Put plainly: Annexin V-FITC/PI apoptosis assay. The format is cell-based, human. As to conditions: 24 h, CC50 (4.36 μM) and 2x CC50 (8.72 μM), vs vehicle control.
The subject of data set [9] is Jurkat cells. Put plainly: Reactive oxygen species. The format is cell-based, human. As to conditions: 18 h, CC50 (4.36 μM) and 2x CC50 (8.72 μM) of 6h, H2O2 positive control, vs DMSO.
Data set [10] concerns Jurkat cells. Put plainly: Cell cycle distribution analysis, NIM-DAPI. In kind it is cell-based, human. As to conditions: 72 h.
The mark [11] stands for this setting: MDA-MB-231, 72 h exposure, DNS assay.
Setting [12] is: 6h at CC25 (2.18 μM) and CC50 (4.36 μM), vs DMSO.

The term CC50 denotes the concentration at which the toxic effect on the cells reaches its halfway point. Read a low CC50 as harm at low concentration. Turning to `O=C1Nc2ccccc2C1=Cc1cn(-c2ccccc2)nc1-c1ccccc1` [Compound 6a], the 50% cytotoxic concentration (CC50) in data set [1] was more than 1 µM; in data set [2] (CEM, 48 h exposure, DNS assay), more than 1 µM; in [3], more than 1 µM; in data set [4] (setting [11]), more than 1 µM. Further, in data set [5], the “Solubility (result in words)” value was “poor solubility”.
With `Cc1ccc(-c2nn(-c3ccccc3)cc2C=C2C(=O)Nc3ccccc32)cc1` [Compound 6b, 3-((1-Phenyl-3-(p-tolyl)-1H-pyrazol-4-yl)methylene)indolin-2-one], the CC50 is more than 1 µM in data set [1] (Homo sapiens, 48 h); more than 1 µM in [2] (Homo sapiens, 48 h); more than 1 µM in data set [4] (Homo sapiens, MDA-MB-231, 72 h). This molecule came in with a CC50 at 72 h in data set [6] of more than 1 µM. Further, in data set [5], the “Solubility (result in words)” value is recorded as “poor solubility”.
Regarding `O=C1Nc2ccccc2C1=Cc1cn(-c2ccccc2)nc1-c1ccc([N+](=O)[O-])cc1` [Compound 6c, 3-((3-(4-Nitrophenyl)-1-phenyl-1H-pyrazol-4-yl)methylene)indolin-2-one], the 50% cytotoxic concentration (CC50) was more than 20 µM in [1] (Homo sapiens, 48 h); more than 20 µM in [2] (Homo sapiens, 48 h); more than 20 µM in data set [4] (Homo sapiens, MDA-MB-231, 72 h). The molecule also yielded a half-maximal cytotoxic concentration (CC50) at 72 h in data set [6] of more than 20 µM.
Take `COc1ccc(-c2nn(-c3ccccc3)cc2C=C2C(=O)Nc3ccccc32)cc1` [Compound 6d, 3-((3-(4-Methoxyphenyl)-1-phenyl-1H-pyrazol-4-yl)methylene)indolin-2-one]: the CC50 in data set [1] (Homo sapiens, 48 h) is more than 1 µM; in data set [2] (Homo sapiens, 48 h), more than 1 µM; in data set [4] (Homo sapiens, MDA-MB-231, 72 h) it was more than 1 µM. This molecule displayed a CC50 at 72 h in data set [6] of more than 1 µM. Besides, the “Solubility (result in words)” value in data set [5] was “poor solubility”.
Consider `O=C1Nc2ccccc2C1=Cc1cn(-c2ccccc2)nc1-c1ccc(Cl)cc1` [Compound 6e, 3-((3-(4-Chlorophenyl)-1-phenyl-1H-pyrazol-4-yl)methylene)indolin-2-one], for which the CC50 in [1] (Homo sapiens, 48 h) was more than 20 µM; in data set [2] (Homo sapiens, 48 h) it was more than 20 µM; in data set [4] (Homo sapiens, MDA-MB-231, 72 h), more than 20 µM. This molecule returned a CC50 at 72 h in data set [6] of more than 20 µM.
On to `O=C1Nc2ccccc2C1=Cc1cn(-c2ccccc2)nc1-c1cc2ccccc2oc1=O` [Compound 6f, 3-((3-(2-Oxo-2H-chromen-3-yl)-1-phenyl-1H-pyrazol-4-yl)methylene)indolin-2-one], for which the CC50 in data set [1] (Homo sapiens, 48 h) is more than 20 µM; in [2] (Homo sapiens, 48 h), more than 20 µM; in data set [4] (Homo sapiens, MDA-MB-231, 72 h), more than 20 µM. The CC50 at 72 h in [6] was more than 20 µM.
In the case of `Cc1ccc2c(c1)C(=Cc1cn(-c3ccccc3)nc1-c1ccccc1)C(=O)N2` [Compound 6g, 3-((1,3-diphenyl-1H-pyrazol-4-yl)methylene)-5-methylindolin-2-one], the CC50 in [1] (Homo sapiens, 48 h) was more than 20 µM; in data set [2] (Homo sapiens, 48 h), more than 20 µM; in [4] (Homo sapiens, MDA-MB-231, 72 h), more than 20 µM. Besides, the half-maximal cytotoxic concentration (CC50) at 72 h in data set [6] is 13 ± 0.49 µM.
In the case of `Cc1ccc(-c2nn(-c3ccccc3)cc2C=C2C(=O)Nc3ccc(C)cc32)cc1` [Compound 6h, 5-methyl-3-((3-(1-phenyl)-3-(p-tolyl)-1H-pyrazol-4-yl)methylene)indolin-2-one], the half-maximal cytotoxic concentration (CC50) in data set [1] is 4.36 ± 0.2 µM; in data set [2] (CEM, 48 h exposure, DNS assay), 7.14 ± 0.92 µM; in [3], 14.8 ± 1.48 µM; in [4] (setting [11]), more than 20 µM. For the same molecule, the “Mitochondrial depolarization (result in words)” value in [7] (CC50 and 2x CC50) is “does not cause mitochondrial depolarization; also recorded: No significant increase in cells with depolarized mitochondria”. The “Cells with depolarized mitochondria” value was 18.7% in data set [7] (at 2x CC50, untreated 13.2%) and 18.3% in data set [7] (at CC50, untreated 13.2%). The “Phosphatidylserine (PS) externalization / apoptosis” value in [8] is “induces a significant amount of PS externalization in a dose-response trend; also recorded: induced significant PS externalization”. In addition, in data set [9], the ROS overproduction/accumulation entry is on record as “does not activate ROS overproduction and/or accumulation; also recorded: does not cause ROS accumulation”. Further, the “DNA fragmentation (sub G0/G1)” value in data set [10] (setting [12]) is “moderate but significant increase in DNA fragmentation (sub G0/G1); also recorded: significant increase in DNA fragmentation (sub G0/G1; A)”. In [10] (setting [12]), the G0/G1 phase subpopulation result is on record as “significant cell cycle arrest was seen in the G0/G1 subpopulation; also recorded: cell cycle arrest in the G0/G1 diploid phase”. Also, the “G2/M (tetraploid) phase subpopulation” value in data set [10] (setting [12]) was “small but also significant reduction in the G2/M (tetraploid) phase; also recorded: significant decrease in G2/M”.
For the molecule `COc1ccc(-c2nn(-c3ccccc3)cc2C=C2C(=O)Nc3ccc(C)cc32)cc1` [Compound 6i, 3-((3-(4-methoxyphenyl)-1-phenyl-1H-pyrazol-4-yl)methylene)-5-methylindolin-2-one], the CC50 in data set [1] (Homo sapiens, 48 h) was more than 20 µM; in [2] (Homo sapiens, 48 h), more than 20 µM; in data set [4] (Homo sapiens, MDA-MB-231, 72 h) it was more than 20 µM. The same molecule returned a CC50 at 72 h in data set [6] of 9.37 ± 0.42 µM.
For the molecule `Cc1ccc2c(c1)C(=Cc1cn(-c3ccccc3)nc1-c1ccc(Cl)cc1)C(=O)N2` [Compound 6j, 3-((3-(4-chlorophenyl)-1-phenyl-1H-pyrazol-4-yl)methylene)-5-methylindolin-2-one], the cytotoxic concentration (CC50) is 7.66 ± 0.19 µM in data set [2] (Homo sapiens, 48 h) and more than 20 µM in data set [4] (Homo sapiens, MDA-MB-231, 72 h). Further, in [6], it took 8.59 ± 0.31 µM to reach half-maximal cytotoxicity (CC50 at 72 h).
With `Cc1ccc2c(c1)C(=Cc1cn(-c3ccccc3)nc1-c1cc3ccccc3oc1=O)C(=O)N2` [Compound 6k, 5-methyl-3-((3-(2-oxo-2H-chromen-3-yl)-1-phenyl-1H-pyrazol-4-yl)methylene)indolin-2-one], the CC50 is more than 20 µM in data set [1] (Homo sapiens, 48 h); more than 20 µM in data set [2] (Homo sapiens, 48 h); more than 20 µM in data set [4] (Homo sapiens, MDA-MB-231, 72 h). This molecule also displayed a 50% cytotoxic concentration (CC50) at 72 h in [6] of more than 20 µM.
For the molecule `OO` [Compound H2O2, H2O2, reference compound], the ROS overproduction/accumulation entry in [9] was “displayed the highest amount of accumulated ROS”. The “DNA fragmentation (sub G0/G1)” value in data set [10] (setting [12]) is listed as “moderate but significant increase in DNA fragmentation (sub G0/G1)”.
As for `COc1cc([C@@H]2c3cc4c(cc3[C@@H](O[C@@H]3O[C@@H]5CO[C@@H](C)O[C@H]5[C@H](O)[C@H]3O)[C@H]3COC(=O)[C@H]23)OCO4)cc(OC)c1O` [etoposide, reference compound], the “DNA fragmentation (sub G0/G1)” value in data set [10] (setting [12]) is recorded as “moderate but significant increase in DNA fragmentation (sub G0/G1)”. For the same molecule, the “S hyperdiploid phase subpopulation” value in data set [10] (control) is listed as “significant arrest in the S hyperdiploid phase”.
